Measured values as given in ChEMBL document CHEMBL4619773, “Chemoreactive-Inspired Discovery of Influenza A Virus Dual Inhibitor to Block Hemagglutinin-Mediated Adsorption and Membrane Fusion” (J Med Chem, 2020).
The source made the active and inactive calls. The rule behind the calls is not given here.

Assays:
Influenza A virus [1] = experiment: Antiviral activity against Influenza A virus (A/Puerto Rico/8/1934(H1N1)) infected in Kunming mouse assessed as improvement in body weight at 20 to 40 ug/day dosed intranasally starting 4 hrs after viral challenge and continued for 7 days and measured up to day 14 by plaque assay; assay type: functional, organism-based
Outline: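 Groups of 10 female Kunming mice were infected intranasally with PR8 (1000 PFU/mouse) on day 0 and dosed once daily for seven days. Weight and clinical signs were recorded daily. Mice losing more than 25% of pre-infection weight were scored dead and euthanized; survivors were killed on day 14.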

[2] = Cumulative drug excretion in mouse feces at 5 mg/kg, po administered as single dose measured after 72 hrs; assay type: ADME, organism-based; conditions: faeces, read-out: Drug excretion
Outline: (§1)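 Single oral (gavage, 0.5% CMC-Na) or iv (tail vein, PEG400) dosing was given to male Kunming mice or Sprague Dawley rats held in metabolic cages. Urine and feces were collected at intervals to 72 h. Feces were dried, ground and homogenized in water (1:9 w/v). Samples were precipitated with acetonitrile containing internal standard and analysed by LC-MS/MS.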

[3] = Cmax in rat at 3.5 mg/kg , po administered as single dose; assay type: ADME, organism-based; parameters: dose 3.5 mg/kg, route oral; conditions: in vivo
Outline: (§2)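 Male Kunming mice (20-25 g) and male Sprague Dawley rats (180-220 g) were fasted 12 h before dosing. Oral dosing was by gavage as a suspension in 0.5% sodium carboxymethyl cellulose; iv dosing was via tail vein in PEG400. Serial plasma samples were taken to 24 h, protein-precipitated with acetonitrile plus N-CH3 internal standard, and quantified by LC-MS/MS (n=3). Bioavailability = AUCoral/AUCiv.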

[4] = AUC (0 to t) in rat at 0.35 mg/kg /kg, iv administered as single dose; assay type: ADME, organism-based; conditions: in vivo; outline: as §2
[5] = Cumulative drug excretion in rat urine at 0.35mg/kg, iv administered as single dose measured after 72 hrs; assay type: ADME, organism-based; conditions: read-out: Drug excretion; outline: as §1
Influenza A virus [6] = experiment: Antiviral activity against Influenza A virus (A/California/04/2009(H1N1)) infected in MDCK cells incubated for 3 days by crystal violet staining based plaque assay; assay type: functional, organism-based; conditions: 72 h
Outline: (§3)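 Confluent MDCK monolayers were exposed to 10-fold serial virus dilutions for 1 h at 37 °C, then washed. The overlay was DMEM with 1.5% agarose, 0.02% DEAE-dextran and 1 µg/ml TPCK-trypsin. After 3 days at 37 °C in 5% CO2, cells were fixed with 0.05% glutaraldehyde, stained with 1% crystal violet in 20% ethanol, and plaques were counted.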

Influenza A virus [7] = experiment: Antiviral activity against Influenza A virus Virginia/ATCC1/2009 infected in MDCK cells incubated for 3 days by crystal violet staining based plaque assay; assay type: functional, organism-based; conditions: Virginia/ATCC1/2009, MDCK, 72 h; outline: as §3
Influenza A virus H3N2 = experiment: Antiviral activity against Influenza A virus H3N2 (A/swine/Minnesota/02719/2009) infected in MDCK cells incubated for 3 days by crystal violet staining based plaque assay; assay type: functional, organism-based; conditions: 72 h; outline: as §3
Influenza A virus [8] = experiment: Antiviral activity against Influenza A virus (A/Puerto Rico/8/1934(H1N1)) infected in Kunming mouse assessed as decrease in lung IL6 level at 5 to 10 mg/kg/day, po starting 4 hrs after viral challenge and continued for 4 days by ELISA; assay type: functional, organism-based
Outline: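 Four-week-old female Kunming mice received PR8 intranasally (500 PFU/mouse in 40 µL PBS) and were then dosed once daily orally or intranasally. Lungs were collected on day 4, and TNF-α and IL-6 in lung tissue were measured by ELISA.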

[9] = Toxicity in Kunming mouse assessed as effect on creatine kinase level at 5 to 10 mg/kg/day, po for 7 days; assay type: organism-based; conditions: in vivo, 168 h
Outline: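 Male Kunming mice (20–25 g) received compound orally at 5 or 10 mg/kg/day, suspended in 0.5% sodium carboxymethyl cellulose, once daily for 7 days; controls received vehicle. Serum was collected under isoflurane 24 h after the last dose. AST, ALT, CR, BUN, LDH, CK and CK-MB were measured with commercial kits.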

[10] = molecular target: Neuraminidase (Influenza A virus (A/Puerto Rico/8/1934(H1N1))) (UniProt P03468); experiment: Inhibition of neuraminidase in inactivated Influenza A virus (A/Puerto Rico/8/1934(H1N1)) supernatants at 12.5 to 200 ug/mL pre-incubated for 30 mins by fluorescence based assay relative to control
Outline: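 Inactivated PR8 virus supernatant was mixed with compound diluted in 33 mM MES ([…]) and 4 mM CaCl2 for 30 min at 37 °C. MUNANA (20 µM) was then added for 30 min at 37 °C. The reaction was stopped with 25% ethanol and 0.1 M glycine, pH 10.7. Fluorescence was read at ex 360 and em 440 nm.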

[11] = molecular target: Hemagglutinin (Influenza A virus (A/Puerto Rico/8/1934(H1N1))) (UniProt P03452); experiment: Inhibition of Influenza A virus (A/Puerto Rico/8/1934(H1N1)) Hemagglutinin expressed in African green monkey Vero cells assessed as reduction in virus-induced syncytium formation at 50 ug/ml pre-treated with trypsin followed by compound addition for 15 mins and measured after 2 hrs at pH 5 by HA syncytium assay; assay type: cell-based
Outline: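 Vero cells were transfected with PR8 HA plasmid (2 µg per well). At 16 h post-transfection, HA was cleaved with 5 µg/mL TPCK-trypsin for 15 min at 37 °C. Cells were pre-incubated with compound for 15 min at 37 °C, then exposed to pH 5.0 buffer containing compound for 10 min at 37 °C. After rinsing, cells were kept in 10% FBS medium for 2 h, stained, and syncytia imaged.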

Influenza A virus [12] = experiment: Antiviral activity against luciferase tagged Influenza A virus H5N1 pseudovirus infected in MDCK cells assessed as reduction in virus infection incubated for 48 hrs by luciferase reporter gene assay; assay type: functional, organism-based
Outline: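 MDCK cells infected with luciferase-expressing H5N1 HA/NA pseudotyped HIV-based virus were treated with compound under four different treatment regimens. Infection was quantified by firefly luciferase glow assay.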

[13] = molecular target: Hemagglutinin (Influenza A virus (A/Puerto Rico/8/1934(H1N1)), UniProt P03452); experiment: Binding affinity to Influenza A virus (A/California/04/2009(H1N1)) Hemagglutinin at 1.5625 to 50 uM by SPR assay
Outline: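 HA protein was immobilized on CM5 chips. Compound (50, […], 12.5, 6.25, 3.125, 1.5625 µM) was injected for 2 min, followed by a 10-min PBST wash and regeneration with 2 mM NaOH for 30 s. Runs were at 25 °C with 2 µl/s flow, using a blank HA-free reference channel. KD was obtained from kinetic fitting.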

[14] = molecular target: Hemagglutinin (Influenza A virus (A/Puerto Rico/8/1934(H1N1))) (UniProt P03452); experiment: Inhibition of conformational changes in Influenza A virus (A/Puerto Rico/8/1934(H1N1)) Hemagglutinin assessed as increase in retention amount of HA1 subunit on HA proteins at 25 to 50 ug/ml added before acidification incubated for 1 hr by conformational change inhibition assay
Outline: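 C-terminal biotinylated H1/PR8 HA (0.2 µg/ml) was captured on streptavidin plates for 1 h at RT. Compound (50, 25, 12.5 µg/ml) was added for 1 h, then 1 M acetate pH 5.25 for 20 min. 2.5 mM DTT was applied for 60 min to remove HA1 from postfusion HA. Retained HA1 was detected with anti-HA1 head antibody and HRP secondary, read as A450 with TMB.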

Hemagglutinin (Influenza A virus (A/Puerto Rico/8/1934(H1N1))), sequence (P03452 whole entry, the tested form may be a part): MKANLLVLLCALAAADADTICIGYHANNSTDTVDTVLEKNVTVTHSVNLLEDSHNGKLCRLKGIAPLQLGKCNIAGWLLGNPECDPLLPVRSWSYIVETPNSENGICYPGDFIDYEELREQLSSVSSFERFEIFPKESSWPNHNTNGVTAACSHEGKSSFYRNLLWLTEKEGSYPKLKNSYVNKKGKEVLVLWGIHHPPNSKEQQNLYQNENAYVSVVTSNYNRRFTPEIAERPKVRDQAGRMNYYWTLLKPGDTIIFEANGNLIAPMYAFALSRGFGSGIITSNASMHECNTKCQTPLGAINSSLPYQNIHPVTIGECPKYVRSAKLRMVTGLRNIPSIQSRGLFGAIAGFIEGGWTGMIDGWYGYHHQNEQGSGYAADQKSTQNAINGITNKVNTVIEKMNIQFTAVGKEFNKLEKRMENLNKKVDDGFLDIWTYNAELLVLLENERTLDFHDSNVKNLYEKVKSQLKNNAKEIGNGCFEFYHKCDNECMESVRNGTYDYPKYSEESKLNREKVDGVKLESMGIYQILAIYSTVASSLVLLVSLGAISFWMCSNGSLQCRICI
Neuraminidase (Influenza A virus (A/Puerto Rico/8/1934(H1N1))), sequence (P03468 whole entry): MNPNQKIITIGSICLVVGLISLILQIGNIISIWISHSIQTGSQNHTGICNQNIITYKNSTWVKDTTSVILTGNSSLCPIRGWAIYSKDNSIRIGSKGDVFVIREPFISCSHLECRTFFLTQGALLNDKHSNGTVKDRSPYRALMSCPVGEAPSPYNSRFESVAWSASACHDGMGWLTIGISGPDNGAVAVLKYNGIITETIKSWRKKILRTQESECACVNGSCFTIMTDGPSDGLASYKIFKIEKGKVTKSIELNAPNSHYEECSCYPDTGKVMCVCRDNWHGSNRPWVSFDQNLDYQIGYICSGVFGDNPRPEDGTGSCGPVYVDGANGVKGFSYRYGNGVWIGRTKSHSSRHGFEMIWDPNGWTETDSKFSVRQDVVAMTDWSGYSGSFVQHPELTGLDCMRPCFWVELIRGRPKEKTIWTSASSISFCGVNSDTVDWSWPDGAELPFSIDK
Hemagglutinin (Influenza A virus (A/Puerto Rico/8/1934(H1N1)), UniProt P03452), sequence (P03452 whole entry): as the sequence (P03452 whole entry, the tested form may be a part) above

For `CC(=O)c1cc(C)c(O)c(Cc2[nH]c3ccccc3c2Cc2c(O)c(C)cc(C(C)=O)c2O)c1O`, the Activity (Influenza A virus [1]) was “Active”, the dose excreted at 72 h [2] was 38.4% and the Cmax [3] was 287 ng/mL. The AUC(0-t) [4] was 10100 ng·h/mL, the dose excreted at 72 h [5] was 0.006% and the IC50 (Influenza A virus [6]) was < 13 µg/mL. For the same molecule, the IC50 (Influenza A virus [7]) was < 13 µg/mL, the IC50 (Influenza A virus H3N2) was < 13 µg/mL and the Activity (Influenza A virus [8]) was “Active”. For the same molecule, the Activity [9] was “Non-Toxic”, the inhibition [10] was < 15% and the inhibition [11] was “Active”. For the same molecule, the Activity (Influenza A virus [12]) was “Dose-dependent effect”, the Kd [13] was 6.9 µM and the inhibition [14] was “Active”.
